Experimental data gathered from unrelated publications.
Compare with care: the assays were run in different laboratories.
Target: RAC-beta serine/threonine-protein kinase (AKT2, Homo sapiens, UniProt P31751)

| SMILES | assay | setting | measurement | result |
| --- | --- | --- | --- | --- |
| Cc1cc(NC(=O)c2cccc3cc(-c4cccc5[nH]nc(N)c45)ccc23)ccc1F | enzyme activity, inhibitor | 0.1 µM | activity vs control | 123% |
| FC(F)c1nc2ccccc2n1-c1nc(N2CCOCC2)nc(N2CCOCC2)n1 | enzyme activity, inhibitor | 10 µM | remaining activity | 84% |
| C=CC(=O)Nc1cc(Nc2nccc(Nc3cc(Cl)c(F)cc3C(C)(C)O)n2)c(OC)cc1N1CC[C@@H](N(C)C)C1 | enzyme activity, inhibitor | 1 µM | inhibition | -10% |
| O=C1NC(=O)c2cc(Nc3ccc(F)cc3)c(Nc3ccc(F)cc3)cc21 | cell-free assay | 0.5 µM | remaining signal | 95.1% |
| CC(C)(C)c1nc(-c2cccc(NS(=O)(=O)c3c(F)cccc3F)c2F)c(-c2ccnc(N)n2)s1 | enzyme activity, inhibitor, radiometric | 1 µM | remaining activity | 91% |
| O=C(Nc1cnn(-c2csc(C(=O)NC3COC3)c2)c1)Nc1c(F)cccc1Cl | enzyme activity, inhibitor | 5 µM | remaining activity | 104% |
| COc1cc(F)ccc1-c1ncnc(Nc2cccc(C[S@](C)(=N)=O)c2)n1 | enzyme activity, inhibitor | 10 µM | activity vs control | 112% |
| Nc1nc(Nc2ccc(S(N)(=O)=O)cc2)nn1C(=O)c1c(F)cccc1F | cell-free assay | 0.5 µM | remaining signal | 107% |
| COc1cc2ncnc(Nc3ccc(Oc4ccccc4)cc3C)c2cc1OC | enzyme activity, inhibitor | 1 µM | inhibition | 7% |
| CC(C)(C)C(=O)c1sc(NC2CCCCC2)nc1N | enzyme activity, inhibitor | 10 µM | remaining activity | 83% |
| CC(C)(O)[C@H]1CC[C@H](Nc2ccc3ncc(-c4cccc(C(F)(F)F)c4)n3n2)CC1 | enzyme activity, inhibitor | 1 µM | remaining activity | 102% |
| CNC(=O)Nc1ccc2c(c1)CC[C@@]21OC(=O)N(CC(=O)N(Cc2ccc(F)cc2)[C@@H](C)C(F)(F)F)C1=O | cell-free assay, competition with immobilised ligand | 1 µM | remaining binding | 80% |
| COc1cc(/C=C/C(=O)CC(=O)/C=C/c2ccc(O)c(OC)c2)ccc1O | enzyme activity, inhibitor | 1 µM | activity vs control | 70% |
| Cc1ccc(C(=O)Nc2ccc(CN3CCN(C)CC3)c(C(F)(F)F)c2)cc1C#Cc1cnc2cccnn12 | enzyme activity, inhibitor | 23.5 nM | remaining activity | 95% |
| O=C(Nc1cnn(-c2csc(C(=O)NC3COC3)c2)c1)Nc1ccccc1Cl | enzyme activity, inhibitor | 5 µM | remaining activity | 88.2% |
| O=C(NS(=O)(=O)c1ccc(NCC2CCOCC2)c([N+](=O)[O-])c1)c1ccc(N2CCN(Cc3ccc(C(F)(F)F)cc3-c3ccc(Cl)cc3)CC2)cc1Oc1cnc2[nH]ccc2c1 | cell-free assay, competition with immobilised ligand | 1 µM | remaining binding | 100% |
| Cc1cnc(NC2CCOCC2)nc1-n1cnc(C(=O)NC(CN)c2cc(F)cc(Cl)c2)c1 (stereo not drawn) | enzyme activity, inhibitor, radiometric | 1 µM | remaining activity | 92% |
| CNC(=O)c1ccc(Nc2ncc(C(F)(F)F)c(NCc3nccnc3N(C)S(C)(=O)=O)n2)cc1 | cell-free assay, competition with immobilised ligand | 0.1 µM | remaining binding | 77% |
| Nc1nc(NC2CCCCC2)sc1C(=O)c1ccccc1 | enzyme activity, inhibitor | 10 µM | remaining activity | 73% |
| CC/C(=N\NC(=O)NCc1cccc(O)c1)c1ccc(O)c(C)c1O | enzyme activity, inhibitor | 0.1 µM | inhibition | 0.2% |
| O=C(NCc1ncc(C(F)(F)F)cc1Cl)c1ccc2c(c1)C1(CCS(=O)(=O)CC1)[C@H](C1CC1)N2S(=O)(=O)c1ccc(F)cc1 | cell-free assay, competition with immobilised ligand | 1 µM | remaining binding | 100% |
| Cc1ccc(-n2nc(C(C)(C)C)cc2NC(=O)Nc2ccc(OCCN3CCOCC3)c3ccccc23)cc1 | enzyme activity, inhibitor | 10 µM | inhibition | -15% |
| COc1ccc2c(c1)O[C@H](c1ccc(OC)c(OC)c1)C[C@@H]2NC(=O)C1(c2ccc3c(c2)OC(F)(F)O3)CC1 | cell-free assay, competition with immobilised ligand | 1 µM | remaining binding | 96% |
| CNC(=O)c1cc(Oc2ccc(NC(=O)Nc3ccc(Cl)c(C(F)(F)F)c3)cc2)ccn1 | cell-free assay | 0.5 µM | remaining signal | 103% |
| O=C(O)c1cc(-c2ccc(C3CCNCC3)cc2)c2ccc(-c3ccc(C(F)(F)F)cc3)cc2c1 | cell-free assay, competition with immobilised ligand | 1 µM | remaining binding | 95% |
| COc1cc(Nc2cnc(C#N)c(O[C@H](C)CN(C)C)n2)ncc1-c1cnn(C)c1 | enzyme activity, inhibitor, radiometric | 1 µM | remaining activity | 81% |
| Cc1nccc(COC(=O)N2C[C@@H]3[C@@H](CNC(=O)c4ccc5[nH]nnc5c4)[C@@H]3C2)n1 | cell-free assay, competition with immobilised ligand | 1 µM | remaining binding | 98% |
| CNc1cccc2cc(C(=O)Nc3ccc(C(=O)O)cc3)c(=O)[nH]c12 | enzyme activity, inhibitor | 10 µM | inhibition | 3.3% |
| Cc1c(C(=O)O)cc(-c2ccc(C3CCNCC3)cc2)c2ccc(-c3ccc(C(F)(F)F)cc3)cc12 | binding, competition with immobilised ligand | 1 µM | remaining binding | 100% |
| O=S(=O)(NCCNC/C=C/c1ccc(Br)cc1)c1cccc2cnccc12 | cell-free assay | 0.5 µM | remaining signal | 75.4% |
